Compound activity deposited in PubChem by The Scripps Research Institute Molecular Screening Center.
Most compounds without a hit are left out; they make up all but 2.9% or so of the library.
CHO-K1 Ca antag – M1 antagonist counterscreen hit in parental CHO-K1 cells. ATP-induced calcium, Fluo-8 fluorescence. inhibition, % at 3 µM. 360,000 compounds, 0.6% hits;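 active = inhibition above a per-plate cutoff, the plate's mean sample inhibition plus 3 SD, cut at about 24% in these data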
M1 ag parental – counter-screen for M1 agonists: effect in parental CHO-K1 cells; AID 602248, 2012; 360,000 compounds, 0.48% hits; activation, % at 3 µM; Fluo-8 calcium fluorescence; scaled to maximal ATP response, vehicle zero; in the data active = activation above about 15%;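 also: untransfected CHO-K1 host cells lacking M1 receptor as counterscreen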
CHO parental Ca – ATP-evoked calcium signal inhibitors, parental CHO, primary screen, counter-screen for OX1R antagonist project, cell-based, fluorescence, Fluo-8 calcium dye. AID 463079, 2010. 330,000 compounds, 0.63% hits. parental CHO-K1, ATP-induced calcium, Fluo-8 fluorescence. inhibition, % at 5.6 µM;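 active = inhibition above that plate's mean sample inhibition plus 3 SD, cut at about 26% in these data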
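Material: Parental CHO cells | Reagent: ATP | Compound dosing: Single nominal dose of 5.6 µM per compound | Detection: Intracellular calcium via Fluo-8 no-wash fluorescent dye | Read-out: % inhibition of ATP-induced calcium mobilization | Benchmarks: Low control ATP plus DMSO, high control DMSO only | Replicates: Singlicate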
CHO-K1 Ca PAM – nonselective calcium activators in parental CHO-K1 cells, primary screen, counter-screen for M1 PAM project, cell-based, Fluo-8 calcium fluorescence, full deck, 1536-well. activation, % at 3 µM. 360,000 compounds, 0.02% hits. ATP EC20; 0% at ATP EC20, 100% at ATP max. AID 602247, 2012;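 active = activation above the run cutoff, the mean activation of all test compounds plus 3 SD, cut at about 40% in these data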;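 also: peak over basal fluorescence ratio in a 140 s read after ATP addition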
OX1R antag-1 – antagonists of human orexin 1 receptor (OX1R). Orexin/Hypocretin receptor type 1 (Homo sapiens), O43613. OX1R-expressing cells, FRET antagonist read-out. inhibition, % at 6.6 µM. 330,000 compounds, 1.8% hits. AID 485270, 2010; in the data active = inhibition mostly above about 38%, no sharp cut-off; inactive = mostly below about 40%
Target sequence (O43613 whole entry, looked up): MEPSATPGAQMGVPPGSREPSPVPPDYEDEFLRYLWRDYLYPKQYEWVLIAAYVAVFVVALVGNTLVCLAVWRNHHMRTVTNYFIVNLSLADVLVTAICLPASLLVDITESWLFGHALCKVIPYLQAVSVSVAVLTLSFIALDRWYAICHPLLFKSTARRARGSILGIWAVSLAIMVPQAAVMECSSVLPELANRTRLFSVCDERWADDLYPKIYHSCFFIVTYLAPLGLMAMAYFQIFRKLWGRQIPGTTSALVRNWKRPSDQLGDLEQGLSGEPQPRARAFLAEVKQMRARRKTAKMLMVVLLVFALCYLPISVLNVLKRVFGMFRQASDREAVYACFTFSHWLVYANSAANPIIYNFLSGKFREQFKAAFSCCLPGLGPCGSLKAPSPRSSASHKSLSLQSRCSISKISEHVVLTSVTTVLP
OX1R antag-2 – OX1R (HCRTR1) antagonists, primary screen, fluorescence, CHO/OX1R cells, Fluo-8 calcium, orexin A. Orexin/Hypocretin receptor type 1 (Homo sapiens), O43613. 330,000 compounds, 0.43% hits. Fluo-8 calcium fluorescence. inhibition, % at 5 µM;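 active = inhibition above its plate's threshold, mean inhibition of all tested compounds on the plate plus 3 SD, cut at about 37% in these data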
A number is an active result; i = inactive; nt = no result given.

SMILES | CHO-K1 Ca antag | M1 ag parental | CHO parental Ca | CHO-K1 Ca PAM | OX1R antag-1 | OX1R antag-2
CN(C)c1ccc(S(=O)(=O)N2CCCCC2)cc1NC(=O)COc1ccccc1F | i | i | 71 | i | i | i
CC(C)(CO)NC(=O)c1ccc2c(c1)C(=O)c1ccccc1-2 | i | i | i | i | i | i
COc1cc(CN(CC(C)C)S(=O)(=O)c2ccccc2Br)cc(OC)c1 | i | i | i | i | 34 | i
COc1ccc(Oc2c(Cl)cnn(-c3ccc(Cl)c(Cl)c3)c2=O)cc1 | i | i | 52 | i | i | i
CCCCOC(=O)c1ccc(NC(=O)c2ccccc2OC)cc1 | i | i | i | i | i | i
Cn1nc(CC(=O)NCc2ccc(C(F)(F)F)cc2)c2ccccc2c1=O | i | i | i | i | i | i
CNC(=O)COC(=O)c1ccccc1Oc1ccccc1 | 28.7 | i | i | i | i | i
O=C(NCCCn1ccnc1)c1ccncc1 | i | i | i | i | i | i
O=C(Nc1ccccc1C(=O)O)c1cccc(NC(=O)c2ccccc2Cl)c1 | i | i | i | i | i | i
Cc1nc(/N=C(\N)NC(=O)c2ccccc2)nc2ccccc12 | i | i | i | i | 72 | i
COc1ccc(NC(=O)c2cc3c(=O)n(C)c4ccccc4c3n2C)cc1OC | i | i | i | i | 43.1 | i
COCCNC(=O)COC(=O)/C=C/c1cnc2ccccc2n1 | i | i | i | i | 48 | i
COc1cc(/C=N/NC(=O)c2cc3ccccc3[nH]2)ccc1O | i | i | i | i | 46.2 | i
O=C(Nc1nccs1)C1CCCN(S(=O)(=O)c2cccc3cccnc23)C1 (stereo not drawn) | i | i | i | i | 43 | i
COc1ccc(C(=O)Nc2cccc(NC(=O)c3cccs3)c2)cc1OC | i | i | i | i | 75 | i
COc1cccc(/C=N/NC(=O)c2cc3c(OC)cccc3[nH]2)c1OC | i | i | i | i | 67.5 | i
FC(F)Sc1ccc(NC(=S)NC2CCCCC2)cc1 | i | i | i | i | 41.6 | i
COc1ccc(C(=O)/C=C/c2ccccc2)c(OC)c1 | i | i | i | i | i | i
O=S(=O)(c1cccc2ccccc12)N1CCC2CC1c1cc(Cl)ccc12 (stereo not drawn) | i | i | nt | i | nt | nt
CCOC(=O)N1CCC(N(CCN(C)C)C(=S)Nc2ccc(F)c(Cl)c2)CC1 | 27 | i | i | i | i | i
O=C(CSc1ccccn1)N1CCNC1=O | i | i | i | i | i | i
Cc1ccc(S(=O)(=O)N(CC(=O)Nc2ccc(Cl)cc2)C(=O)N2CCN(C)CC2)cc1 | i | i | nt | i | nt | nt
O=C(NCc1cccnc1)c1[nH]c(C(F)(F)F)nc1-c1ccccc1 | i | i | nt | i | nt | nt
C=CCN1C(=O)/C(=C\C=C2\N(C)c3ccccc3C2(C)C)SC1=S | i | i | i | i | i | i
COc1cc2c(C#CCCO)c(-c3ccc(C#N)cc3)oc(=O)c2cc1OC | i | i | i | i | i | i
SMILES | CHO-K1 Ca antag | M1 ag parental | CHO parental Ca | CHO-K1 Ca PAM | OX1R antag-1 | OX1R antag-2
Cc1c(C(=O)OC(C)C)sc(NC(=O)c2cnccn2)c1C(=O)OC(C)C | i | i | nt | i | nt | nt
COc1ccc(C)cc1NCc1cc(=O)oc2cc(-c3ccccc3)c(O)cc12 | i | i | i | i | i | i
CCS(=O)(=O)c1ccc2oc(SCC(=O)Nc3ccc(OC)cc3OC)nc2c1 | i | i | i | i | i | i
CCOC(=O)/C(=C/C=C1\Sc2ccccc2N1CC)C(C)=O | 27.7 | 18.1 | 28.1 | i | i | i
O=C(C[n+]1ccc(/C=N/O)cc1)N(Cc1ccccc1)Cc1ccccc1 | i | i | i | i | 53 | i
O=[N+]([O-])c1ccc(Sc2ncccn2)c([N+](=O)[O-])c1 | i | i | i | i | 67 | i
CC(C)Cc1ccc(C(C)NC(=O)c2ccc(=O)[nH]c2)cc1 (stereo not drawn) | i | 15 | i | i | i | i
COc1ccc(-c2cc(-c3nc4ccccn4c3NCc3ccccc3)ccc2OC)cc1 | 52 | i | 100 | i | 89 | 96
CC(C)Cc1nc2ccccc2n1CCc1ccccc1 | i | i | i | i | i | i
Nc1ccn([C@@H]2O[C@H](C(=O)N3CCCN(Cc4cccs4)CC3)[C@@H](O)[C@H]2O)c(=O)n1 | i | i | nt | i | nt | nt
COc1ccccc1NC(=O)Nc1nnc(-c2ccco2)s1 | nt | nt | i | nt | 31.8 | i
COc1ccc(/C=N/N2C(=O)c3ccccc3C2=O)cc1 | i | i | i | i | i | i
CC1(C)CC(NCCN2CCN(C3=CC(=C(C#N)C#N)CC(C)(C)C3)CC2)=CC(=C(C#N)C#N)C1 | i | i | i | i | i | i
CN(C)c1ccc(-c2nn3c(-c4ccccc4Cl)nnc3s2)cc1 | i | i | i | i | 59 | i
Nc1ccccc1NC(=O)c1ccccc1 | i | i | i | i | i | i
Cc1cccc(C)c1NC(=O)Cn1nc(-c2ccc(Cl)s2)ccc1=O | i | i | i | i | i | i
CCN(C[C@H]1N[C@@](Cc2ccccc2)(C(=O)OC)[C@H]2C(=O)N(Cc3ccccc3)C(=O)[C@@H]12)C(=O)Nc1ccc(C)cc1 | i | i | i | i | i | i
O=C(O)C1C2OC(C(Br)C2Br)C1C(=O)O (stereo not drawn) | i | i | nt | i | nt | nt
O=C(C1CCCN1S(=O)(=O)c1cccc2nsnc12)N1CCN(c2ccccc2)CC1 (stereo not drawn) | i | i | i | i | i | i
Cc1ccc(NC(=O)C2CCCN(C3=NS(=O)(=O)c4ccccc43)C2)c(O)c1 (stereo not drawn) | 26.3 | i | i | i | i | i
CC(=O)Oc1cc(C(=O)OCC(=O)NC23CC4CC(CC(C4)C2)C3)cc(OC(C)=O)c1OC(C)=O | i | i | nt | i | nt | nt
COc1cc(OC)cc(C2=Cc3ccc(OC)cc3C(CC(C)=O)N2c2ccc(C#CCCO)cc2)c1 (stereo not drawn) | i | i | nt | i | nt | nt
